Most compounds without a hit are left out; they make up all but 1.4% or so of the library.
Vif inh = blocks HIV Vif function | HEK293T cells, Vif self-association by quenched fluorescence, imaging, 24 h | inhibition, % at 7.49 µM | hit rate 0.35% among 340,000; in the data active = inhibition above about 50%, passing the limit was not always enough
CAL PDZ FP-1 = CAL PDZ (human) peptide binding inhibition | AID 602252 | purified CAL PDZ, TMR-peptide fluorescence polarization, 1 h | hit rate 0.92% among 300,000 | inhibition, % at 24.9 µM;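 active = mean inhibition of at least 30% with at least half of replicates also reaching 30%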
PvdQ acylase = P. aeruginosa PvdQ acylase inhibition; purified PvdQ acylase, fluorescence plate reader; inhibition, % at 10 µM; hit rate 0.063% among 340,000; in the data active = inhibition above about 30%, passing the limit was not always enough
CDK5 p35 inh = blocks human CDK5/p35 kinase activity; Q00535+Q15078; Recombinant CDK5/p35, ADP-Glo luminescence, 60 min; inhibition, % at 10 µM; hit rate 0.01% among 330,000;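 active = highest replicate inhibition of at least 50% and at least 75% of replicates reaching 50%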
Target sequence (Q00535 whole entry, looked up): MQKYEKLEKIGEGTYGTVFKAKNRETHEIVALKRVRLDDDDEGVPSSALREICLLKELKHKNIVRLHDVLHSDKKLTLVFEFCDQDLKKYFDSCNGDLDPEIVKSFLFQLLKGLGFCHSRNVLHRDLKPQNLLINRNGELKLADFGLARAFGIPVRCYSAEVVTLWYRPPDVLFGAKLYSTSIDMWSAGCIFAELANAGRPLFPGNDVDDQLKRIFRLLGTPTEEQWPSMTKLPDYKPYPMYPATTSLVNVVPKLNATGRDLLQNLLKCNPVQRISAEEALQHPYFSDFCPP
Target sequence (Q15078 whole entry, looked up): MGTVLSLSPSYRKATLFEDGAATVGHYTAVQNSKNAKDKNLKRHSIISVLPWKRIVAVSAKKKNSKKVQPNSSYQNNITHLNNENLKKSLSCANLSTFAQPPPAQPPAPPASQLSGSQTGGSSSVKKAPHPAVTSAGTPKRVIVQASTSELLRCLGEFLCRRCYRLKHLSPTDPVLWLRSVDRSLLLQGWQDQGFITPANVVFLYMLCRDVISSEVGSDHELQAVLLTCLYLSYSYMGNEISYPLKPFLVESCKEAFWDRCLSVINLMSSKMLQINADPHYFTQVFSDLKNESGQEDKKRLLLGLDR
Glyco luc inh = N-linked glycosylation inhibition; reporter increase, % at 12.5 µM; D54 ERlucT glycosylation luciferase reporter, 24 h; percent of 100 nM tunicamycin response; hit rate 0.23% among 360,000;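 active = mean luciferase reporter signal, scaled so untreated is 0 and the glycosylation-blocking control 100, at or above a set limit in every replicate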;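 also: luciferase carries N-glycosylation sites so blocking glycosylation raises the light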
CAL PDZ FP-2 = human CAL PDZ-peptide interaction inhibition; hit rate 0.02% among 330,000; Q9HD26; purified CAL PDZ, TMR-peptide fluorescence polarization, 1 h; inhibition, % at 20 µM;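 active = highest replicate inhibition of at least 40%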
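Control set: unlabelled peptide and DMSO controls / Material: purified CerCALP PDZ construct / Timing: 1 h incubation at room temperature before polarization reading / Doses: 20 µM, one dose / Detection: fluorescence polarization (mP)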
Each line names hits and unclear results; the compound was inactive in the other large screens; ! = not active in a repeat.

O=C1N(c2ccccc2)C[C@@H]2C[C@@H](c3cc4ccccc4o3)N3CCC[C@@]123	PvdQ acylase 42 (no result: CAL PDZ FP-2)
O=C(c1ccco1)N1CCN(Cc2nnc(-c3cccc(Cl)c3)o2)CC1	none
CCN(CC)S(=O)(=O)c1ccc(N2CCOCC2)c(NS(=O)(=O)c2ccc(C)c(C)c2)c1	CAL PDZ FP-1 89
CC(C)C(=O)N1CCN(c2ccccc2NC(=O)c2ccco2)CC1	none
COC(=O)c1ccc(C(=O)Nc2ccc3nc(-c4cccnc4)[nH]c3c2)cc1	none
NC(=O)c1nsc(C(=O)N(c2cccc(F)c2)C(C(=O)NC2CCCC2)c2ccc(O)cc2)c1N (stereo unspecified)	Vif inh 90.9
CSc1ncc(CN2CCN(C3CCCC3)C(CCO)C2)cn1 (stereo unspecified)	CAL PDZ FP-1 31
O=C(Nc1ccc(Br)cc1)c1cccc(N2C(=O)C3CCCCC3C2=O)c1 (stereo unspecified)	none
COC(=O)c1cccc(CC2(C)C(=O)Nc3ccc(OC(F)(F)F)cc32)c1 (stereo unspecified)	none (no result: Vif inh, CAL PDZ FP-1, PvdQ acylase, CDK5 p35 inh, CAL PDZ FP-2)
Cc1cc2ncc(S(C)(=O)=O)c(N)n2n1	CAL PDZ FP-1 56
C=C[C@@]1(C)CC(=O)[C@]2(O)[C@@]3(C)[C@@H](O)CCC(C)(C)[C@@H]3[C@H](O)[C@H](OC(C)=O)[C@@]2(C)O1	Vif inh 75
Cc1ccc(-c2ccccc2[C@@H]2C[C@H]3CN(C)C(=O)[C@]34CCCN24)o1	none
Cc1c(NC=C(C#N)C#N)c(=O)n(-c2ccccc2)n1C	none
S=C(NC1CCCCC1)N1CCc2ccccc2C1	none
O=S(=O)(O)c1ccc(N=NNc2ccc(Br)cc2)cc1	CAL PDZ FP-1 52
CCCN1C(=O)c2ccccc2NC1c1ccc(C)cc1 (stereo unspecified)	none
CC(NC(=O)c1cc(-c2ccncc2)nc2ccc(Br)cc12)C1CCCO1 (stereo unspecified)	CAL PDZ FP-1 45
CCCCN(CC)CCNC(=O)Cn1cnc2sc(C)c(S(=O)(=O)N3CCOCC3)c2c1=O	none
C=CCOc1ccc(Br)cc1CNC(C)(C)CO	none
Cc1noc(C)c1NC(=O)Nc1cccc2c1O[C@H](CN(C)S(=O)(=O)c1cn(C)cn1)[C@@H](C)CN([C@H](C)CO)C2=O	none
CCc1nc2c(OCc3cc(Cl)cc(Cl)c3)cccn2c1N(C)C(=O)c1ccccc1F	none (no result: CAL PDZ FP-1, PvdQ acylase, CDK5 p35 inh, CAL PDZ FP-2)
CCC(=NC)C1=C(O)CC(c2ccccc2)CC1=O (stereo unspecified)	CAL PDZ FP-1 71 (no result: CAL PDZ FP-2)
COc1ccc(C)cc1C(=O)C1CC(C(=O)O)C(C)(C)C1C (stereo unspecified)	none
O=C(CSc1nc2[nH]ncc2c(=O)[nH]1)Nc1ccccc1F	none (no result: CAL PDZ FP-1)
COc1ccc(N/N=C(/Oc2ccc([N+](=O)[O-])cc2)C(C)=O)cc1	none (no result: Vif inh, Glyco luc inh)
Cc1cc(Nc2ccccc2Cl)nc(-c2ccccc2O)n1	CAL PDZ FP-1 57 (no result: CAL PDZ FP-2)
Cc1ccccc1N1CC(O)(c2cccs2)[N+]2=C1CCCC2 (stereo unspecified)	CAL PDZ FP-1 87
Cc1ccc(OCCNC(=O)C(=O)NCc2ccco2)cc1	Glyco luc inh 26
c1ccc(CCC2CCCCN2Cc2cn[nH]c2-c2cc3ccccc3o2)nc1 (stereo unspecified)	CAL PDZ FP-1 101
OCCC1CN(Cc2cnc(N3CCCC3)s2)CCN1C1CCCC1 (stereo unspecified)	none
CCN(CC)CCN1C(=O)c2cccc3cc(N)cc(c23)C1=O	Glyco luc inh 60 (no result: CAL PDZ FP-2)
O=C(c1ccccn1)C1CCCN(Cc2cn[nH]c2-c2cc3ccccc3o2)C1 (stereo unspecified)	none (no result: Vif inh)
COc1ccc(C(=O)NCC(=O)OCC(=O)Nc2cc([N+](=O)[O-])ccc2F)cc1	CAL PDZ FP-1 active
Oc1ccc2ccccc2c1/C=N/n1cnnc1	none (no result: CAL PDZ FP-1)
O=C(O)c1ccc(CNC(=O)c2ccccc2NC(=O)c2ccc([N+](=O)[O-])cc2)cc1	CAL PDZ FP-1 49.5 (no result: CAL PDZ FP-2)
Cn1c(N)c(C(=O)COC(=O)c2ncc(Cl)c(Cl)c2Cl)c(=O)n(C)c1=O	CAL PDZ FP-1 55.5
C[C@@H]1CN([C@H](C)CO)C(=O)CCCn2nncc2CO[C@H]1CN(C)CC1CC1	Vif inh inconclusive (no result: CAL PDZ FP-1, PvdQ acylase, CDK5 p35 inh, CAL PDZ FP-2)
CCCC1=Nc2cc(C(=O)N3CCN(c4ccccn4)CC3)ccc2Sc2ccc(C)cc21	none
C=CCOc1cccc(C(=O)N2CCCC(CCC(=O)NCc3ccccc3F)C2)c1 (stereo unspecified)	CAL PDZ FP-1 74
Cc1ccc(C(=O)NC(=C(Cl)Cl)S(=O)(=O)c2ccc(Cl)cc2)cc1	Glyco luc inh 53.9
Cc1ccc(-c2nc(NCCCO)c3ccccc3n2)cc1	none
CC[C@H](C)C(=O)O[C@H]1C[C@@H](C)C=C2C=C[C@H](C)[C@H](CC[C@@H]3C[C@@H](O)CC(=O)O3)[C@H]21	Glyco luc inh 69!
COc1ccc(CC(NC(C)=O)C(=O)NC2CCN(C(=O)c3cnccn3)CC2)cc1 (stereo unspecified)	none
COc1cc(NC(=O)COc2ccccc2Cl)ccc1NC(=O)c1cccs1	none
CCn1c(SCc2ccc(C(=O)Nc3nccs3)cc2)nnc1-c1ccc(NC(C)=O)cc1	none
O=C(Nc1ccccc1)C1=C[C@@H](C2CCCCC2)C[C@@H](OCCCCO)O1	Vif inh 69
CNC(=O)c1cccc(NC(=O)CCCNC(=O)c2ccc(Cl)cc2)c1	CAL PDZ FP-1 65.6
Cc1ccc(S(=O)(=O)Nc2ccc(NC(=O)Nc3cccc(C(F)(F)F)c3)cc2)cc1	CAL PDZ FP-1 74
COc1ccc(C(CNC(=O)COc2ccc(-c3ccccc3)cc2)N2CCOCC2)cc1 (stereo unspecified)	none
CCNC(=O)c1cc2c(=O)n3cccc(C)c3nc2n(CCc2ccccc2)c1=N	Glyco luc inh 46 (no result: Vif inh)
CCCC1(C2CCCC2)NC(=O)NC1=O (stereo unspecified)	Vif inh 97
N#CCC(CNc1ncc(C(F)(F)F)cc1Cl)OC(=O)c1ccc(Cl)cc1Cl (stereo unspecified)	Glyco luc inh 30.0
NC(=O)c1ccc(-c2nnc(Nc3ccc(S(N)(=O)=O)cc3)c3ccccc23)cc1	CAL PDZ FP-1 66 (no result: CAL PDZ FP-2)
CC(=O)Nc1ccc(NCCc2ccco2)cc1	none (no result: CAL PDZ FP-1, PvdQ acylase, CDK5 p35 inh, CAL PDZ FP-2)
CC(C)(C)c1ccc(S(=O)(=O)N2CCN(Cc3cc4c(cc3O)OCO4)CC2)cc1	none
O=C(C=Cc1ccccc1)c1cc(Br)ccc1O	Vif inh inconclusive, CAL PDZ FP-1 81
COc1ccc(C(=O)Nc2c(Cl)cc(Cl)cc2C(=O)N2CCOCC2)cc1	Vif inh 65.1

Screens (PubChem BioAssay)
